According to ChEMBL document CHEMBL1134284, “The biological effects of structural variation at the meta position of the aromatic rings and at the end of the alkenyl chain in the alkenyldiarylmethane series of non-nucleoside reverse transcriptase inhibitors” (J Med Chem, 2001):
pEC50, pIC50: −log10 of the molar value.

Key:
[1] = (§1) Antiviral activity against ROJO virus strain in PBLs (peripheral blood lymphocytes); format: functional, cell-based; conditions: Homo sapiens
Summary of the method: (§2)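 PBMCs isolated from hepatitis- and HIV-seronegative donors by Ficoll-Hypaque gradient and stimulated 3 days with phytohemagglutinin/IL-2. Infected with pediatric low-passage clinical isolates or NIAID subtype isolates, in RPMI 1640 with 10% FBS, 2 mM glutamine, penicillin/streptomycin. Replication read as supernatant reverse transcriptase activity. […] Run in triplicate, with AZT as positive control.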

[2] = (§3) Antiviral activity against Ba-L monocyte tropic isolate strain in monocyte; format: functional; conditions: Homo sapiens
Summary of the method: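 Monocytes isolated from hepatitis- and HIV-seronegative donors by Ficoll-Hypaque gradient, cultured 6 days into macrophages, then infected with Ba-L. Medium RPMI 1640 with 10% FBS, 2 mM glutamine, penicillin/streptomycin. Replication read as p24 antigen by ELISA 6 days postinfection. […] Run in triplicate, with AZT as positive control.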

[3] = (§4) Antiviral activity against WEJO virus strain in PBLs (peripheral blood lymphocytes); format: ADME, cell-based; conditions: human, read-out: TC50 (the source's name)
Summary of the method: (§5)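 PBMC from hepatitis- and HIV-seronegative donors isolated by Ficoll-Hypaque gradient and stimulated 3 days with phytohemagglutinin/IL-2 before infection. Medium RPMI 1640 with 10% FBS, 2 mM glutamine, penicillin/streptomycin. Replication read as supernatant reverse transcriptase activity. […] Run in triplicate, SD within triplicate under 10%; AZT positive control.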

CCRF-CEM [4] = assay: Antiviral activity against site directed resistant isolate HIV-1 K101E in CEM cells; format: functional, cell-based, Homo sapiens
[5] = (§6) Antiviral activity against subtype isolate A strain in PBLs (peripheral blood lymphocytes); format: ADME, cell-based; conditions: human, read-out: TC50 (the source's name); summary of the method: as §5
[6] = (§7) Antiviral activity against subtype isolate B strain in PBLs (peripheral blood lymphocytes); format: ADME, cell-based; conditions: human, read-out: TC50 (the source's name); summary of the method: as §5
[7] = as §4; format: functional, cell-based; conditions: Homo sapiens; summary of the method: as §2
[8] = as §1; format: ADME, cell-based; conditions: human, read-out: TC50 (the source's name); summary of the method: as §5
[9] = (§8) Antiviral activity against subtype isolate O strain in PBLs (peripheral blood lymphocytes); format: cell-based; conditions: human, read-out: TC50 (the source's name); summary of the method: as §5
[10] = as §6; format: functional, cell-based; conditions: Homo sapiens; summary of the method: as §2
[11] = as §3; format: ADME; conditions: human, monocytes; read-out: TC50 (the source's name)
Summary of the method: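 Monocytes isolated from hepatitis- and HIV-seronegative donors by Ficoll-Hypaque gradient, cultured 6 days, then infected. Medium RPMI 1640 with 10% FBS, 2 mM glutamine, penicillin/streptomycin. Virus replication measured by p24 antigen ELISA 6 days postinfection. […] Run in triplicate, SD within triplicate under 10%; AZT positive control.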

[12] = (§9) Antiviral activity against subtype isolate F strain in PBLs (peripheral blood lymphocytes); format: cell-based; conditions: human, read-out: TC50 (the source's name); summary of the method: as §5
CCRF-CEM [13] = assay: Antiviral activity against site directed resistant isolate HIV-1 L100I in CEM cells; format: functional, cell-based, Homo sapiens
Summary of the method: (§10)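 CEM-SS cells in RPMI 1640 with 10% heat-inactivated FBS were infected with NL4-3 molecular clones carrying site-directed RT mutations. Cytoprotection from virus-induced syncytial killing was read by MTS/phenazine ethosulfate reduction (A490) 6 days after infection. […] Triplicate, variation of mean about 10%.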

[14] = (§11) Antiviral activity against subtype isolate G strain in PBLs (peripheral blood lymphocytes); format: cell-based; conditions: human, read-out: TC50 (the source's name); summary of the method: as §5
cells = conditions: Homo sapiens
[15] = (§12) Antiviral activity against subtype isolate D strain in PBLs (peripheral blood lymphocytes); format: functional, cell-based; conditions: Homo sapiens; summary of the method: as §2
CCRF-CEM [16] = assay: Antiviral activity against site directed resistant isolate HIV-1 V106A in CEM cells; format: functional, cell-based, Homo sapiens; summary of the method: as §10
CCRF-CEM [17] = assay: Antiviral activity against site directed resistant isolate HIV-1 K103N in CEM cells; format: functional, cell-based, Homo sapiens; summary of the method: as §10
CCRF-CEM [18] = assay: Antiviral activity against site directed resistant isolate HIV-1 Y181C in CEM cells; format: functional, cell-based, Homo sapiens; summary of the method: as §10
CCRF-CEM [19] = assay: Antiviral activity against site directed resistant isolates in HIV-1 A98G CEM cells; format: functional, cell-based, Homo sapiens
Summary of the method: (§13)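 CEM-SS cells infected with low-cytopathicity site-directed RT-mutant NL4-3 clones (A98G, L74V, 4XAZT = D67N/K70R/T215Y/K219Q, 4XAZT/L100I). Replication was quantified by p24 ELISA rather than cytoprotection. […] Triplicate, variation of mean about 10%.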

[20] = (§14) Antiviral activity against SLKA virus strain in PBLs (peripheral blood lymphocytes); format: ADME, cell-based; conditions: human, read-out: TC50 (the source's name); summary of the method: as §5
[21] = as §9; format: functional, cell-based; conditions: Homo sapiens; summary of the method: as §2
[22] = as §8; format: functional, cell-based; conditions: Homo sapiens; summary of the method: as §2
[23] = as §11; format: functional, cell-based; conditions: Homo sapiens; summary of the method: as §2
CCRF-CEM [24] = assay: Antiviral activity against site directed 4X AZT resistant isolate HIV-1 in CEM cells; format: functional, cell-based, Homo sapiens
CCRF-CEM [25] = assay: Antiviral activity against site directed 4X AZT resistant isolate HIV-1 L100I in CEM cells; format: functional, cell-based, Homo sapiens; summary of the method: as §13
[26] = (§15) Antiviral activity against subtype isolate C strain in PBLs (peripheral blood lymphocytes); format: ADME, cell-based; conditions: human, read-out: TC50 (the source's name); summary of the method: as §5
[27] = as §12; format: ADME, cell-based; conditions: human, read-out: TC50 (the source's name); summary of the method: as §5
[28] = as §7; format: functional, cell-based; conditions: Homo sapiens; summary of the method: as §2
CCRF-CEM [29] = assay: Antiviral activity against site directed resistant isolate HIV-1 V179D in CEM cells; format: functional, cell-based, Homo sapiens; summary of the method: as §10
[30] = (§16) Antiviral activity against subtype isolate E strain in PBLs (peripheral blood lymphocytes); format: ADME, cell-based; conditions: human, read-out: TC50 (the source's name); summary of the method: as §5
CCRF-CEM [31] = assay: Antiviral activity against site directed resistant isolate HIV-1 Y188C in CEM cells; format: functional, cell-based, Homo sapiens; summary of the method: as §10
[32] = (§17) Antiviral activity against multi drug resistant MDR 769 strain in PBLs (peripheral blood lymphocytes); format: functional, cell-based; conditions: Homo sapiens; summary of the method: as §5
[33] = as §14; format: functional, cell-based; conditions: Homo sapiens; summary of the method: as §2
CCRF-CEM [34] = assay: Antiviral activity against site directed resistant isolate HIV-1 L74V in CEM cells; format: functional, cell-based, Homo sapiens; summary of the method: as §13
[35] = as §16; format: functional, cell-based; conditions: Homo sapiens; summary of the method: as §2
[36] = (§18) Antiviral activity against TEKI virus strain in PBLs (peripheral blood lymphocytes); format: functional, cell-based; conditions: Homo sapiens; summary of the method: as §2
[37] = as §18; format: ADME, cell-based; conditions: human, read-out: TC50 (the source's name); summary of the method: as §5
[38] = as §17; format: ADME, cell-based; conditions: human, read-out: TC50 (the source's name); summary of the method: as §5
CCRF-CEM [39] = assay: Antiviral activity against site directed wild-type enzyme isolate HIV-1 NL4-3WT in CEM cells; format: functional, cell-based; conditions: Homo sapiens
Summary of the method: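 Wild-type NL4-3 in CEM-SS cells, measured both by MTS cytoprotection 6 days after infection and by p24 ELISA. The IC50 is the mean of the two methods' values.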

PBL = assay: as §1; format: functional, cell-based; conditions: Homo sapiens; summary of the method: as §2
[40] = as §16; format: functional, cell-based; conditions: Homo sapiens; remark: listed apart in the source
[41] = as §7; format: functional, cell-based, Homo sapiens; conditions: Homo sapiens; summary of the method: as §2
[42] = Ratio of CC50/EC50 was determined; conditions: read-out: TI
Summary of the method: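 HIV-1 RF–infected CEM-SS cells (RPMI 1640, 10% heat-inactivated FBS, 2 mM glutamine, penicillin/streptomycin), plus mock-infected CEM-SS in parallel. Cell killing and viability were read by MTS/phenazine ethosulfate reduction at 490 nm 6 days after infection. […] Index = CC50 ÷ EC50. Triplicate tests.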

[43] = as §9; format: functional, cell-based, Homo sapiens; conditions: Homo sapiens; summary of the method: as §2
[44] = target: Human immunodeficiency virus type 1 reverse transcriptase (Human immunodeficiency virus 1, UniProt Q72547); assay: Inhibitory activity against HIV-1 Reverse Transcriptase with rCdG as the template primer
Summary of the method: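 Cell-free assay with purified recombinant HIV-1 RT (p66/p51 dimer). Activity measured as [32P]GTP incorporation into the poly(rC)/oligo(dG) homopolymer template/primer. IC50 is reported as inhibition of enzyme activity.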

[45] = as §15; format: functional, cell-based; conditions: Homo sapiens; summary of the method: as §2
CEM-SS = assay: Concentration required for cytotoxicity against mock infected CEM-SS cells; format: functional; conditions: Homo sapiens
Summary of the method: (§19)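 CEM-SS cells kept in RPMI 1640 with 10% heat-inactivated FBS, 2 mM glutamine, penicillin/streptomycin. Microtiter assay with cytopathic HIV-1 RF, or mock infection for toxicity. Viability read by MTS/phenazine ethosulfate reduction (absorbance 490 nm) 6 days after infection. […] Triplicate.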

[46] = as §8; format: functional, cell-based, Homo sapiens; conditions: Homo sapiens; summary of the method: as §2
[47] = test system: Human immunodeficiency virus type 1 (RF/HAT ISOLATE); assay: Inhibitory concentration for cytopathicity of HIV-1RF in CEM-SS cells; format: functional, organism-based; conditions: Human immunodeficiency virus 1, RF; summary of the method: as §19

Row | SMILES | pIC50 [1] | pIC50 [2] | pIC50 (CCRF-CEM [4]) | pIC50 [7] | pIC50 [10] | pIC50 (CCRF-CEM [13]) | pIC50 [15] | pIC50 (CCRF-CEM [16]) | pIC50 (CCRF-CEM [17]) | pIC50 (CCRF-CEM [18]) | pIC50 (CCRF-CEM [19]) | pIC50 [23] | pIC50 (CCRF-CEM [25]) | pIC50 (CCRF-CEM [29]) | pIC50 (CCRF-CEM [31]) | pIC50 [32] | pIC50 [33] | pIC50 (CCRF-CEM [34]) | pIC50 [36] | pIC50 (CCRF-CEM [39]) | other results
1 | Cc1cn([C@H]2C[C@H](N=[N+]=[N-])[C@@H](CO)O2)c(=O)[nH]c1=O [ZIDOVUDINE] | 9.00 | 8.70 | 7.34 | 9.00 | 9.00 | 8.22 | 8.15 | 7.85 | 8.15 | 7.10 | 8.10 | 8.70 | 6.06 | 7.70 | 7.06 | 7.60 | 9.00 | 7.40 | 8.70 | 7.77 | CC50 [3]: > 190000 nM; CC50 [5]: > 180000 nM; CC50 [6]: > 200000 nM; CC50 [8]: > 190000 nM; CC50 [9]: > 170000 nM; CC50 [11]: > 200000 nM; CC50 [12]: > 200000 nM; CC50 [14]: > 170000 nM; pIC50 (cells): 8.40; CC50 [20]: > 190000 nM; pIC50 [21]: 8.70; pIC50 [22]: 9.00; pIC50 (CCRF-CEM [24]; ccrf-cem): 7.09; CC50 [26]: > 200000 nM; CC50 [27]: > 200000 nM; pIC50 [28]: 8.05; CC50 [30]: > 170000 nM; pIC50 [35]: 8.70; CC50 [37]: > 190000 nM; CC50 [38]: > 172000 nM
2 | CCOC(=O)CCCC=C(c1cc(Cl)c(OC)c(C(=O)OC)c1)c1cc(Cl)c(OC)c(C(=O)OC)c1 | – | 5.05 | 6.79 | 6.15 | 6.70 | 7.10 | 6.82 | 4.99 | 6.57 | 4.72 | 7.89 | 6.10 | 6.43 | 5.64 | 5.39 | 4.34 | 6.05 | 6.05 | 6.00 | 6.24 | pIC50 (PBL): 6.41; pIC50 [40]: 6.70; pIC50 [41]: 4.90; selectivity ratio [42]: 1600; pIC50 [43]: 6.52; pIC50 [44]: 6.63; pIC50 (CCRF-CEM [24]; Homo sapiens, CCRF-CEM): 7.12; pIC50 [45]: 6.09; CC50 (CEM-SS): 16000 nM; pIC50 [46]: 4.52; pEC50 [47]: 8.00
3 | CCOC(=O)CCCC=C(c1cc(Br)c(OC)c(C(=O)OC)c1)c1cc(Br)c(OC)c(C(=O)OC)c1 | 6.70 | 5.36 | 6.02 | – | 6.70 | 7.82 | 7.52 | 5.15 | 6.34 | 5.36 | 7.82 | 6.40 | 6.43 | 5.60 | 5.74 | 5.20 | 5.96 | 6.45 | 6.00 | 6.36 | pIC50 [40]: 7.00; pIC50 [41]: 5.31; selectivity ratio [42]: 2360; pIC50 [43]: 6.12; pIC50 [44]: 6.44; pIC50 (CCRF-CEM [24]; Homo sapiens, CCRF-CEM): 7.15; pIC50 [45]: 6.82; CC50 (CEM-SS): 16500 nM; pIC50 [46]: 4.68; pEC50 [47]: 8.15
